Source: ChEMBL document CHEMBL4819003, “Optimization of novel oxidative DIMs as Nur77 modulators of the Nur77-Bcl-2 apoptotic pathway” (Eur J Med Chem, 2021)
The source made the active and inactive calls. The calls are words filed in the database; no cut-off is given here.

Experiments:
MDA-MB-231 [1] = experiment: Induction of apoptosis in human MDA-MB-231 cells assessed as PARP cleavage at 0.5 uM measured after 6 hrs by western blot assay; assay type: functional, cell-based
Procedure, shortened: (§1)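 Cells exposed to 0.5 µM for 6 h. Lysates resolved by SDS-PAGE and blotted to PVDF, blocked in 5% milk/TBST, probed with primary antibodies at 1:1000, ECL detection. Apoptosis scored as the densitometric ratio of cleaved PARP band to intact PARP band; mean ± SD, n = 3.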

HCT-116 [2] = experiment: Induction of apoptosis in human HCT-116 cells assessed as PARP cleavage at 0.5 uM measured after 6 hrs by western blot assay; assay type: functional, cell-based; procedure, shortened: as §1
MCF-10A = experiment: Cytotoxicity against human MCF-10A cells assessed as inhibition of cell growth measured after 24 hrs by MTT assay; assay type: cell-based
Procedure, shortened: (§2)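 MTT viability assay, 24 h exposure to a concentration series, 10^4 cells/well. Cancer lines were in DMEM (BT549, MDA-MB-231) or RPMI-1640 (HCT116, SW620) with 10% FBS. MCF10A and NCM460 were in DMEM with 20% FBS and 10 ng/ml EGF. MTT at 5 mg/mL for 4 h at 37 °C, formazan dissolved in DMSO, A490. IC50 from curve fit; mean ± SD, at least 6 experiments.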

HCT-116 [3] = experiment: Cytotoxicity against human HCT-116 cells assessed as inhibition of cell growth measured after 24 hrs by MTT assay; assay type: functional, cell-based; procedure, shortened: as §2
NCM460 = experiment: Cytotoxicity against human NCM460 cells assessed as inhibition of cell growth measured after 24 hrs by MTT assay; assay type: cell-based; procedure, shortened: as §2
MDA-MB-231 [4] = experiment: Induction of apoptosis in human MDA-MB-231 cells assessed as PARP cleavage at 0.5 uM measured after 6 hrs by western blot assay relative to Di(1H-indol-3-yl)(4-(trifluoromethyl)phenyl)methylium methanesulfonate; assay type: functional
Procedure, shortened: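 MDA-MB-231 in DMEM with 10% FBS, 0.5 µM for 6 h, then PARP western blot with 1:1000 primary antibodies and ECL. Cleaved PARP/PARP band intensity ratio expressed relative to the reference methylium methanesulfonate, whose ratio was set to 1. Mean ± SD, n = 3.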

MDA-MB-231 [5] = experiment: Cytotoxicity against human MDA-MB-231 cells assessed as inhibition of cell growth measured after 24 hrs by MTT assay; assay type: functional, cell-based; conditions: MDA-MB-231, 24 h; procedure, shortened: as §2
BT-549 = experiment: Cytotoxicity against human BT-549 cells assessed as inhibition of cell growth measured after 24 hrs by MTT assay; assay type: functional, cell-based; conditions: BT-549, 24 h; procedure, shortened: as §2
SW-620 = experiment: Cytotoxicity against human SW-620 cells assessed as inhibition of cell growth measured after 24 hrs by MTT assay; assay type: functional, cell-based; conditions: SW-620, 24 h; procedure, shortened: as §2
[6] = biological target: T1, Nuclear receptor subfamily 4immunitygroup A member 1 (Homo sapiens, UniProt P22736); experiment: Binding affinity to recombinant human N-terminal His-tagged Nur77-LBD (367 to 598 residues) expressed in Escherichia coli BL21 DE3 by flourescence quenching assay
T1 sequence (P22736 whole entry, the tested form may be a part): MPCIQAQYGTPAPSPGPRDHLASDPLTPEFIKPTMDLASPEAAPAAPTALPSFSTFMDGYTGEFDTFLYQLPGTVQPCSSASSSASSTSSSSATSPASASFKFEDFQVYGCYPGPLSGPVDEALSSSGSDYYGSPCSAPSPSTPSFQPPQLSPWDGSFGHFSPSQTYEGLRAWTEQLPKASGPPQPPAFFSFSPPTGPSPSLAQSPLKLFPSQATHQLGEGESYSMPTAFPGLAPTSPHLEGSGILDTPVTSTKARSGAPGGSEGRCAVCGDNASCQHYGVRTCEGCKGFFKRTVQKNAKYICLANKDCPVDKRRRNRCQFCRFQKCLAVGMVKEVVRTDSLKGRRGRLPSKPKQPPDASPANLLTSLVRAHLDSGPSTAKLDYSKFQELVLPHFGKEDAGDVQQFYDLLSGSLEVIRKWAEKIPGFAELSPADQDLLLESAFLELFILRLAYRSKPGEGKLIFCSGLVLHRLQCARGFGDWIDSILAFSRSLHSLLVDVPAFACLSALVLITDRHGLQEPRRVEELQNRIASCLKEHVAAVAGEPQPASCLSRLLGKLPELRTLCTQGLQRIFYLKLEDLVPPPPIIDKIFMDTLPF
Procedure, shortened: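 Human Nur77-LBD (367–598), N-terminal His tag, pET15b in E. coli BL21 DE3, Ni resin purified. Nur77-LBD at 1 µM in PBS in a quartz cell, titrated with compound over 0.01–1 µM at 25 °C. Excitation 280 nm, emission scanned 300–500 nm; peak intensity at 330 nm versus compound concentration fitted to a reported formula for Kd.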

[7] = biological target: T1, Nuclear receptor subfamily 4immunitygroup A member 1; experiment: Binding affinity to recombinant human N-terminal His-tagged Nur77-LBD (367 to 598 residues) expressed in Escherichia coli BL21 DE3 by surface plasmon resonance assay
Procedure, shortened: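 His-tagged human Nur77-LBD (367–598) from E. coli BL21 DE3, diluted to 0.05 mg/mL in 10 mM NaAc pH 5.0 and amine-coupled to a CM5 chip (~9000 RU). Compounds at 0.01–5 µM in PBS with 0.4% DMSO, 25 °C, 30 µL/min; 150 s association, 420 s dissociation, regeneration with 10 mM glycine-HCl pH 2.5. Reference- and blank-subtracted; Kd from global 1:1 kinetic fit.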

MEF [8] = experiment: Induction of apoptosis in wild type mouse MEF cells assessed as PARP cleavage at 0.5 uM measured after 6 hrs by western blot assay; assay type: functional, cell-based
Procedure, shortened: (§3)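 Wild-type, Nur77−/− or Bcl-2−/− mouse embryonic fibroblasts grown in DMEM with 10% FBS and treated with 0.5 µM for 6 h. PARP cleavage detected by western blot, primary antibodies at 1:1000, ECL.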

MEF [9] = experiment: Induction of apoptosis in mouse MEF cells lacking Nur77 assessed as PARP cleavage at 0.5 uM measured after 6 hrs by western blot assay; assay type: functional, cell-based; procedure, shortened: as §3
MEF [10] = experiment: Induction of apoptosis in mouse MEF cells deficient in Bcl2 assessed as PARP cleavage at 0.5 uM measured after 6 hrs by Western blot assay; assay type: functional, cell-based; procedure, shortened: as §3

Structure (SMILES)	Activity (MDA-MB-231 [1])	Activity (HCT-116 [2])	also measured
Oc1cccc([C+](c2c[nH]c3ccccc23)c2c[nH]c3ccccc23)c1	inactive	Active	–
Fc1ccc([C+](c2c[nH]c3ccccc23)c2c[nH]c3ccccc23)cc1	Active	Active	–
FC(F)(F)c1ccc([C+](c2c[nH]c3ccccc23)c2c[nH]c3ccccc23)cc1	–	–	IC50 (MCF-10A; mcf-10a): 3580 nM; IC50 (HCT-116 [3]; hct-116): 260 nM; IC50 (NCM460; ncm460): 5130 nM
O=C(O)c1ccc([C+](c2c[nH]c3ccccc23)c2c[nH]c3ccccc23)cc1	inactive	Active	–
FC(F)(F)c1ccccc1[C+](c1c[nH]c2ccccc12)c1c[nH]c2ccccc12	inactive	inactive	–
c1ccc2c([C+](c3c[nH]c4ccccc34)c3csc4ccccc34)c[nH]c2c1	inactive	Active	–
c1csc([C+](c2c[nH]c3ccccc23)c2c[nH]c3ccccc23)c1	inactive	Active	–
c1ccc(-c2ccc([C+](c3c[nH]c4ccccc34)c3c[nH]c4ccccc34)cc2)cc1	Active	Active	–
FC(F)(F)c1ccc([C+](c2c[nH]c3ccccc23)c2c[nH]c3ccccc23)c(C(F)(F)F)c1	inactive	inactive	–
CCc1ccc([C+](c2c[nH]c3ccccc23)c2c[nH]c3ccccc23)cc1	inactive	inactive	–
c1cncc([C+](c2c[nH]c3ccccc23)c2c[nH]c3ccccc23)c1	inactive	Active	–
Fc1cccc([C+](c2c[nH]c3ccccc23)c2c[nH]c3ccccc23)c1	Active	Active	–
Cn1cc([C+](c2ccc(C(F)(F)F)cc2)c2cn(C)c3ccccc23)c2ccccc21	Active	inactive	–
Fc1ccccc1[C+](c1c[nH]c2ccccc12)c1c[nH]c2ccccc12	inactive	inactive	–
Oc1ccc([C+](c2c[nH]c3ccccc23)c2c[nH]c3ccccc23)cc1	Active	inactive	–
c1ccc2c([C+](c3c[nH]c4ccccc34)c3c[nH]c4ccccc34)c[nH]c2c1	inactive	Active	–
O=[N+]([O-])c1ccc([C+](c2c[nH]c3ccccc23)c2c[nH]c3ccccc23)cc1	inactive	Active	–
CS(=O)(=O)[O-].c1ccc([C+](c2c[nH]c3ccccc23)c2c[nH]c3ccccc23)cc1	Active	inactive	fold change (FC) (MDA-MB-231 [4]): 0.01

Structure (SMILES)	Activity (MDA-MB-231 [1])	Activity (HCT-116 [2])	also measured
Oc1ccccc1[C+](c1c[nH]c2ccccc12)c1c[nH]c2ccccc12	inactive	inactive	–
Clc1ccc([C+](c2c[nH]c3ccccc23)c2c[nH]c3ccccc23)cc1	inactive	Active	–
CC(C)(C)c1ccc([C+](c2c[nH]c3ccccc23)c2c[nH]c3ccccc23)cc1	inactive	inactive	–
COc1cccc([C+](c2c[nH]c3ccccc23)c2c[nH]c3ccccc23)c1	inactive	Active	–
c1coc([C+](c2c[nH]c3ccccc23)c2c[nH]c3ccccc23)c1	inactive	Active	–
COc1ccc([C+](c2c[nH]c3ccccc23)c2c[nH]c3ccccc23)cc1	inactive	inactive	–
CCn1cc([C+](c2ccc(C(F)(F)F)cc2)c2c[nH]c3ccccc23)c2ccccc21	Active	Active	IC50 (MDA-MB-231 [5]): 80 nM; IC50 (BT-549): 50 nM; IC50 (MCF-10A; Homo sapiens, MCF-10A, 24 h): 1500 nM; IC50 (HCT-116 [3]; Homo sapiens, HCT-116, 24 h): 100 nM; IC50 (SW-620): 100 nM; IC50 (NCM460; Homo sapiens, NCM460, 24 h): 3080 nM; Kd [6]: 66 nM; Kd [7]: 36 nM; Activity (MEF [8]): Active; Activity (MEF [9]): inactive; Activity (MEF [10]): inactive
FC(F)(F)c1cccc([C+](c2c[nH]c3ccccc23)c2c[nH]c3ccccc23)c1.[Cl-]	Active	Active	IC50 (MDA-MB-231 [5]): 290 nM; IC50 (BT-549): 70 nM; IC50 (MCF-10A; Homo sapiens, MCF-10A, 24 h): 5030 nM; IC50 (HCT-116 [3]; Homo sapiens, HCT-116, 24 h): 310 nM; IC50 (SW-620): 130 nM; IC50 (NCM460; Homo sapiens, NCM460, 24 h): 10000 nM; fold change (FC) (MDA-MB-231 [4]): 1.76
Clc1ccccc1[C+](c1c[nH]c2ccccc12)c1c[nH]c2ccccc12	inactive	inactive	–
Cc1ccc([C+](c2c[nH]c3ccccc23)c2c[nH]c3ccccc23)cc1	inactive	inactive	–
Cc1cccc([C+](c2c[nH]c3ccccc23)c2c[nH]c3ccccc23)c1	inactive	Active	–
CCCn1cc([C+](c2ccc(C(F)(F)F)cc2)c2c[nH]c3ccccc23)c2ccccc21	Active	Active	IC50 (MDA-MB-231 [5]): 170 nM; IC50 (BT-549): 100 nM; IC50 (MCF-10A; Homo sapiens, MCF-10A, 24 h): 1310 nM; IC50 (HCT-116 [3]; Homo sapiens, HCT-116, 24 h): 350 nM; IC50 (SW-620): 160 nM; IC50 (NCM460; Homo sapiens, NCM460, 24 h): 5090 nM; Activity (MEF [8]): Active; Activity (MEF [9]): inactive; Activity (MEF [10]): inactive
COC(=O)c1ccc([C+](c2c[nH]c3ccccc23)c2c[nH]c3ccccc23)cc1	Active	Active	–
Clc1cccc([C+](c2c[nH]c3ccccc23)c2c[nH]c3ccccc23)c1	inactive	Active	–
FC(F)(F)c1ccc([C+](c2c[nH]c3ccccc23)c2c[nH]c3ccccc23)cn1	Active	Active	IC50 (MDA-MB-231 [5]): 230 nM; IC50 (BT-549): 50 nM; IC50 (MCF-10A; Homo sapiens, MCF-10A, 24 h): 2980 nM; IC50 (HCT-116 [3]; Homo sapiens, HCT-116, 24 h): 350 nM; IC50 (SW-620): 140 nM; IC50 (NCM460; Homo sapiens, NCM460, 24 h): 8100 nM; Activity (MEF [8]): Active; Activity (MEF [9]): inactive; Activity (MEF [10]): inactive
CCCCn1cc([C+](c2ccc(C(F)(F)F)cc2)c2c[nH]c3ccccc23)c2ccccc21	Active	Active	–
CCCCCn1cc([C+](c2ccc(C(F)(F)F)cc2)c2c[nH]c3ccccc23)c2ccccc21	inactive	inactive	–
